Compound activity (PubChem BioAssay)
S100A4 inh HTS: blocks human S100A4 binding to myosin IIA peptide; 0.14% of 360,000 active; P26447; inhibition, % at 10.7 µM; S100A4/TAMRA-MyoIIA peptide fluorescence polarization;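 active = mean inhibition of at least 70% across replicates, with every replicate also reaching that level; inconclusive = mean inhibition reaches 70% but some replicates fall short; inactive = mean inhibition below 70%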
Target sequence (P26447 whole entry, looked up): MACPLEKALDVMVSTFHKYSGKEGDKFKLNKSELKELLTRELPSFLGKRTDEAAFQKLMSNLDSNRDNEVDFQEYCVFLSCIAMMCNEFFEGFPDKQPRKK
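System – human S100A4 monomer protein, biochemical binding assay · Buffer or medium – Calcium-containing HEPES buffer, pH 7.2 · Timing – 5 min between mix addition and reading · Also added – TAMRA-labelled myosin IIA heavy-chain peptide probe, 5 nM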
E-sel inducer: induces E-selectin expression in human endothelial cells | 0.37% of 260,000 active | AID 686992 | activation, % at 7.58 µM | P16581 | HUVEC E-selectin immunofluorescence imaging; normalized: neutral wells 0, TNF-alpha wells 100;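 active = mean E-selectin-positive cell signal at least 10% of the positive control, reached in at least 60% of replicates, without over 20% cell loss; inconclusive = no rule given, readout overlaps actives, possibly toxicity-flagged; inactive = the rest, including those meeting only one limit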
Target sequence (P16581 whole entry, looked up): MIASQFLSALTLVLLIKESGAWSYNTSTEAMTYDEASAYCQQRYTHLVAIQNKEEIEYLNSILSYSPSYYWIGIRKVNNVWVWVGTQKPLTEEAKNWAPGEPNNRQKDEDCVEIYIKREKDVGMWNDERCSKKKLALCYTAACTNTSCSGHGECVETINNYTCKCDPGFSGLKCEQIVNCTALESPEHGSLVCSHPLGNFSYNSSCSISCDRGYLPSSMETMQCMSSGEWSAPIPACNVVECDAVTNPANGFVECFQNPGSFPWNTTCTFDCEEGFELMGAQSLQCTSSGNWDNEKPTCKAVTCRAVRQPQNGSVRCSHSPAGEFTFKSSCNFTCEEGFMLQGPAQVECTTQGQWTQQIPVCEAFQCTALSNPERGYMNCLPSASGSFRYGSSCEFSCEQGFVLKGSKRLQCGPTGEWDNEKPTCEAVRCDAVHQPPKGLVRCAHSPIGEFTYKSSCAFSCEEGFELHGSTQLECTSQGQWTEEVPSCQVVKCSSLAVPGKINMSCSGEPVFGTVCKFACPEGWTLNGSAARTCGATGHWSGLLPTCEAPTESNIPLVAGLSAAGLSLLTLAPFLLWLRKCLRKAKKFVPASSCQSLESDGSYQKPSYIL
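Test system – human umbilical vein endothelial cells (HUVEC), E-selectin induction · Input – 3,000 HUVEC seeded per well · Buffer or medium – EGM-2, gelatin · Compound dosing – single-point compound dose · Detection – immunofluorescence imaging · Measure – percent E-selectin-positive cells · Controls – TNF-alpha high, DMSO low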
DENV2 CPE rescue: protects cells from dengue virus 2 cytopathic effect. CPE inhibition, % at 9.99 µM. 1.7% of 350,000 active. DENV2-infected cells, cytopathic effect rescue, plate reader; in the data active = CPE inhibition above about 20%, passing the limit was not always enough; inconclusive = no clear call, values can overlap the other calls; tested in BHK-21 cells;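 note: 0% = median of neutral control wells and 100% = median of positive control wells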
Xi reactivation: X-chromosome reactivation activator; XiGFP mouse fibroblasts, % GFP-positive cells imaging, 3 d; cells co-treated with 5-aza-dC sensitizer; scaled so ellipticine positive control = 100%; activation, % at 7.58 µM; 0.055% of 360,000 active;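 active = mean normalized replicate activation at least 10% and every replicate at or above 10%; inconclusive = only one of the two criteria met; inactive = mean below 10% and not all replicates reach 10%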;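 note: 0% = median of on-plate neutral control wells and 100% = ellipticine 6 µM median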
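Assay system: SV40-immortalized XiGFP fibroblast cells, line 68-5-11; buffer or medium: DMEM plus 5-aza-dC sensitizer; compound: one concentration, pinned; timing: compounds 3 days, fix/stain 15 min at room temperature; benchmarks: positive control ellipticine, 6 µM final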
* hit, by the source's call; u = inconclusive; x = no result given. Sampled rows, rich in hits. Any-hit rate of the full collection: about 2%.

SMILES	S100A4 inh HTS	E-sel inducer	DENV2 CPE rescue	Xi reactivation
Cc1nn(-c2ccccc2)c(C)c1/C=N/Nc1nc2ccccc2[nH]1	-1.5	x	5.5	1.4
CCc1ccccc1NC(=O)Nc1cccn(Cc2ccccc2F)c1=O	4.0	x	0.3	1.0
Cc1cccc(C)c1NC(=O)CN(C)C(=O)c1ccc(-n2cncn2)c([N+](=O)[O-])c1	1.4	49.8*	-6.9	0.0
C/C(=N\Nc1nc(N2CCCCCC2)nc(N2CCCCCC2)n1)c1ccccc1	x	x	x	0.0
CN(C(=O)c1ccc(Br)o1)C1CCCCC1	-1.6	0.1	60.8*	0.1
COc1ccc(C(=O)c2ccc3oc(-c4ccc(OC)cc4)c(C#CCCO)c3c2)cc1	-1.0	0.4	78.9*	-0.1
CCOC(=O)Cc1csc(NC(=O)c2cccc([N+](=O)[O-])c2)n1	-9.3	x	-3.2	0.0
CCOC(=O)CC1(CCc2ccccc2)Oc2ccccc2N1S(=O)(=O)c1ccc(C)cc1 (stereo not drawn)	2.0	0.0	-3.0	0.0
C[C@H](CO)N1C[C@H](C)[C@@H](CN(C)C)Oc2c(NC(=O)C3CCOCC3)cccc2C1=O	25.1	-0.1	40.3*	-0.1
CC(=O)c1ccc(C(=O)Nc2sc3c(c2C(N)=O)CCN(Cc2ccccc2)C3)cc1	-6.1	5.6	19.7	38.7*
COc1ccc(S(=O)(=O)Nc2ccc3c(c2)C(=O)N([C@@H](C)CO)C[C@H](C)[C@H](CN(C)Cc2ccncc2)OCCCC[C@H](C)O3)cc1	-0.7	0.4	106.4*	0.1
Cc1ccc(S(=O)(=O)N(C)C[C@H]2OCCCC[C@H](C)Oc3ccc(NS(=O)(=O)c4c(C)noc4C)cc3C(=O)N([C@@H](C)CO)C[C@H]2C)cc1	-35.2	x	48.5*	0.2
CO[C@@H]1CN(C)C(=O)c2cc(NC(=O)c3ccccc3F)ccc2OC[C@@H](C)N(CC2CCOCC2)C[C@H]1C	13.7	0.4	-1.8	0.3
Cc1nc(C(F)(F)F)ccc1C(=O)N1CCC1(C)C(=O)NS(=O)(=O)c1ccc(Cl)cc1 (stereo not drawn)	-2.5	-0.2	7.6	-0.1
CCNC(=O)C[C@H]1CC[C@H]2[C@@H](COc3ccc(NC(=O)c4ccc(F)c(F)c4)cc3C(=O)N2C)O1	-5.7	-0.1	-8.6	0.2
CCCC#Cc1ccc2c(c1)O[C@@H](CN(C)C(=O)CN(C)C)[C@@H](C)CN([C@H](C)CO)S2(=O)=O	5.0	-0.8	18.9	0.7
COc1ccc(S(=O)(=O)Nc2ccc3c(c2)C(=O)N([C@@H](C)CO)C[C@@H](C)[C@H](CN(C)S(=O)(=O)c2ccc(F)cc2)O3)cc1	10.0	0.0	-1.9	0.0
CCNC(=O)C[C@H]1CC[C@H]2[C@@H](COC[C@H](O)CN2C(=O)c2cccnc2)O1	-34.2	0.0	94.4*	0.3
ClCCCc1cn(C[C@H]2CC[C@@H]([C@@H]3CC[C@H](Cn4cc(CCCCl)nn4)O3)O2)nn1	-1.6	0.0	22.4*	0.1
C[C@@H]1CN([C@@H](C)CO)C(=O)c2cc(NC(=O)Nc3ccc(C(F)(F)F)cc3)ccc2O[C@@H]1CN(C)Cc1ccc(Oc2ccccc2)cc1	-0.2	100.4*	14.3	-0.1
O=C(Nc1c2c(nn1-c1cccc(Cl)c1)CS(=O)C2)c1ccc2c(c1)OCO2 (stereo not drawn)	1.7	-1.4	-2.7	0.2
COc1ccc(CN(C)C[C@@H]2OCCCC[C@H](C)Oc3ccc(NC(=O)Cc4ccccc4)cc3C(=O)N([C@@H](C)CO)C[C@H]2C)cc1	x	-0.2	26.5*	0.7
C[C@@H]1CCCCO[C@H](CN(C)C(=O)Nc2ccc3c(c2)OCO3)[C@H](C)CN([C@@H](C)CO)C(=O)c2cc(NC(=O)NC3CCCCC3)ccc2O1	x	-0.3	x	0.1
C/C(CC1CC(COCC(C)C)OC1=O)=N\NC(N)=S (stereo not drawn)	-0.4	x	90.8*	0.1
Cc1cccc(N(C(=O)Cn2nnc3ccccc32)C(C(=O)NC(C)(C)C)c2ccsc2)c1 (stereo not drawn)	-4.0	x	23.6*	x
SMILES	S100A4 inh HTS	E-sel inducer	DENV2 CPE rescue	Xi reactivation
C[C@@H]1CN([C@H](C)CO)C(=O)c2cc(NS(=O)(=O)c3ccc(Cl)cc3)ccc2O[C@@H](C)CCCCO[C@H]1CN(C)S(=O)(=O)c1ccc(Cl)cc1	x	-0.2	54.0*	0.3
CO[C@H]1CN(C)C(=O)c2cc(NC(=O)Nc3ccccc3F)ccc2OC[C@H](C)N(C(C)=O)C[C@H]1C	3.5	0.5	21.4*	0.5
CCCNC(=O)N1CC2(C1)CN(Cc1ccc(F)cc1)[C@H](CO)c1[nH]c3cc(OC)ccc3c12	2.0	0.0	-3.6	0.0
COc1ccccc1-c1ccc([C@H]2[C@@H](CO)N(C(=O)C3CCCC3)[C@H]2C#N)cc1	0.8	0.0	35.8*	0.0
O=[N+]([O-])c1cc(S(=O)(=O)Nc2ccccc2)ccc1N1CCN(c2ccccc2)CC1	-5.4	-1.4	x	0.2
C[C@H]1CN([C@@H](C)CO)C(=O)Cc2cc(N(C)C)ccc2O[C@H]1CN(C)Cc1ccncc1	-11.1	0.0	1.8	0.2
CCc1ccc([C@H]2C(C(=O)O)=C[C@@H](CC)N2S(=O)(=O)c2ccc(C)cc2)cc1	8.2	-0.1	11.4	0.1
O=C(NCCc1ccco1)C(=O)NCC1OCCCN1S(=O)(=O)c1cc(F)ccc1F (stereo not drawn)	-5.7	x	5.8	0.0
COc1ccc(Br)cc1CN1CCC(N2CCCC2)CC1	-2.2	0.3	25.3*	0.2
CC(=O)c1cccc(NC(=O)c2ccc(NC(=O)CCS(=O)(=O)c3cccs3)cc2)c1	1.3	x	27.9*	0.5
CCNC(=O)C[C@@H]1CC[C@@H]2[C@H](COc3ccc(NC(=O)c4ccc(F)c(F)c4)cc3C(=O)N2C)O1	-2.1	0.0	90.1*	0.1
COCC(=O)Nc1ccc2c(c1)[C@H]1C[C@H](CC(=O)NCc3ccccc3)O[C@@H](CO)[C@H]1O2	-13.1	-0.2	21.0*	0.2
CO[C@H]1CN(C)C(=O)c2cc(NC(=O)c3ccccc3F)ccc2OC[C@H](C)N(CC2CCOCC2)C[C@H]1C	-3.9	0.0	80.9*	0.0
O=C(C1=C(O)C(=O)N(CC2CCCO2)C1c1ccc(Cl)cc1Cl)c1ccco1 (stereo not drawn)	-5.5	-0.1	-4.7	-0.1
COc1ccc(S(=O)(=O)N(C)C[C@@H]2Oc3ccc(NS(=O)(=O)c4c(C)noc4C)cc3C(=O)N([C@H](C)CO)C[C@H]2C)cc1	4.4	-6.4	x	-0.8
CCN(C[C@H]1N[C@@](CC)(C(=O)OC)[C@H]2C(=O)N(Cc3ccccc3)C(=O)[C@@H]12)C(=O)COc1ccccc1	2.3	1.7	66.4*	0.0
COCC(=O)N1CC2(CCN(Cc3cncnc3)CC2)c2c(n(C)c3cc(OC)ccc23)[C@H]1CO	x	-0.1	50.1*	0.0
O=C(N[C@@H]1c2ccccc2CC[C@@H]1OCc1ccccc1)c1ccc(C(F)(F)F)cc1	-6.0	1.5	69.2*	0.6
O=C(C1=C[C@@H](c2ccc3c(c2)OCO3)C[C@@H](OCc2ccc(CO)cc2)O1)N1CCN(Cc2ccc3c(c2)OCO3)CC1	1.2	x	-0.7	x
